pIC50, pKd: −log10 of the molar value. Active and inactive are the calls of the source.
Tests used:
[1] = biological target: T1, L-lactate dehydrogenase A chain (Homo sapiens, UniProt P00338); assay: Inhibition of GS[HiBiT]GS-tagged LDHA (unknown origin) expressed in HEK-293T cells measured after 1 hr by […]; assay type: cell-based
Method in brief: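 HEK293T cells were transiently transfected for 24 h with CMV-driven LDHA carrying a C-terminal GS[HiBiT]GS tag, then reseeded at 2500 cells/well in DPBS with Ca/Mg and 1 g/L glucose. […] Cells were lysed with NP40, and 11S (100 nM final) plus furimazine was added.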

[2] = Volume of distribution at steady state in CD-1 mouse at 10 mg/kg, iv and measured up to 24 hrs by LC/MS-MS analysis; assay type: ADME, organism-based; settings: in vivo
Method in brief: (§1)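 Male CD1 mice, about 6–8 weeks old and 20–30 g, received 10 mg/kg IV in 0.1 M NaOH in PBS adjusted to pH 7–8.5, made fresh on the day of dosing. Three mice per cohort. Blood was taken from the dorsal metatarsal vein at 5, 15, 30 min and 1, 2, 4, 8, 12, 24 h into heparin tubes. Plasma was spun at 4 °C, stored at –75 °C and analysed by LC–MS/MS. For IV dosing Cmax = C0.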

[3] = Terminal half life in CD-1 mouse at 50 mg/kg, po and measured up to 24 hrs by LC/MS-MS analysis; assay type: ADME, organism-based; settings: in vivo
Method in brief: (§2)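 Male CD1 mice, about 6–8 weeks old and 20–30 g, were dosed PO at 40 or 50 mg/kg in 0.1 M NaOH in PBS, pH 7–8.5, prepared the same day. Three mice per cohort. Plasma was spun at 4 °C, frozen at –75 °C and quantified by LC–MS/MS.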

[4] = Oral bioavailability in CD-1 mouse at 50 mg/kg and measured up to 24 hrs by LC/MS-MS analysis; assay type: ADME, organism-based; settings: in vivo
Method in brief: as §2, with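 “cohort. Dorsal metatarsal vein blood was collected into heparin at 15, 30 min and 1, 2, 4, 8, 12, 24 h.” for “cohort.”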

[5] = biological target: T1, L-lactate dehydrogenase A chain; assay: Inhibition of recombinant human LDHA using sodium pyruvate as substrate preincubated for 5 mins followed by diaphorase/resazurin addition and measured after 20 mins by fluorescence based assay
[6] = biological target: T1, L-lactate dehydrogenase A chain; assay: Inhibition of LDHA in human A673 cells assessed as decrease in lactate production incubated for 2 hrs by lactate oxidase-coupled fluorescence based assay; assay type: cell-based
[7] = biological target: T1, L-lactate dehydrogenase A chain; assay: Inhibition of LDHA in human MIA PaCa-2 cells assessed as decrease in lactate production incubated for 2 hrs by lactate oxidase-coupled fluorescence based assay; assay type: cell-based
Mus musculus [8] = assay: In vivo inhibition of LDH in human A673 cells xenografted athymic nude CrTac:NCr-Foxn1nu mouse assessed as reduction in tumor LDH activity at 50 mg/kg, iv after 1 hr by NADH-based UV-VIS spectrometric method relative to control; assay type: functional, organism-based
Method in brief: (§3)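 Female athymic nude mice carried SQ A673 flank xenografts (2 million cells) and received a single IV dose of 50 mg/kg in PBS-based vehicle. Four mice per time point were sacrificed at 1, 3, 6 and 24 h. Frozen tumor (10–50 mg) was pulverized and lysed in PBS pH 7.4 with 0.1% Triton X-100 on ice for 1 h. Cleared lysate (10–20 μg) was assayed with 10 mM pyruvate and 0.3 mM final NADH, reading NADH oxidation at 340 nm at 37 °C.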

[9] = Cmax in CD-1 mouse at 50 mg/kg, po and measured up to 24 hrs by LC/MS-MS analysis; assay type: ADME, organism-based; set-up: route oral, dose 50 mg/kg, time <=24; settings: in vivo
Method in brief: as §2, with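 “cohort. Dorsal metatarsal vein blood was collected into heparin at 15, 30 min and 1, 2, 4, 8, 12, 24 h.” for “cohort.”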

A673 = assay: Cytotoxicity against human A673 cells assessed as reduction in cell viability after 48 hrs by CellTiter-Glo assay; assay type: functional, cell-based; settings: A673, 48 h
Mus musculus [10] = assay: In vivo inhibition of LDH in human A673 cells xenografted athymic nude CrTac:NCr-Foxn1nu mouse assessed as reduction in tumor LDH activity at 50 mg/kg, iv after 6 hrs by UV-VIS spectrometric method relative to control; assay type: functional; method in brief: as §3
[11] = AUClast in CD-1 mouse at 50 mg/kg, po and measured up to 24 hrs by LC/MS-MS analysis; assay type: ADME, organism-based; set-up: route oral, dose 50 mg/kg, time <=24; settings: in vivo
Method in brief: as §2, with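 “cohort. Dorsal metatarsal vein blood was collected into heparin at 15, 30 min and 1, 2, 4, 8, 12, 24 h.” for “cohort.”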

[12] = AUClast in CD-1 mouse at 10 mg/kg, iv and measured up to 24 hrs by LC/MS-MS analysis; assay type: ADME, organism-based; set-up: route intravenous, dose 10 mg/kg, time <=24; settings: in vivo; method in brief: as §1
[13] = Terminal half life in CD-1 mouse at 10 mg/kg, iv and measured up to 24 hrs by LC/MS-MS analysis; assay type: ADME, organism-based; settings: in vivo; method in brief: as §1
MIA PaCa-2 = assay: Cytotoxicity against human MIA PaCa-2 cells assessed as reduction in cell viability after 48 hrs by CellTiter-Glo assay; assay type: functional, cell-based; settings: MIA PaCa-2, 48 h
Sus scrofa = species on record: Sus scrofa; assay: Inhibition of porcine heart MDH using malic acid as substrate preincubated for 10 mins followed by substrate addition and measured after 5 mins by resazurin based fluorescence based assay; settings: time 15.0 min
[14] = Cmax in CD-1 mouse at 10 mg/kg, iv and measured up to 24 hrs by LC/MS-MS analysis; assay type: ADME, organism-based; set-up: route intravenous, dose 10 mg/kg, time <=24; settings: in vivo; method in brief: as §1
[15] = biological target: L-lactate dehydrogenase B chain (Homo sapiens) (UniProt P07195); assay: Inhibition of recombinant human LDHB using sodium pyruvate as substrate preincubated for 5 mins followed by diaphorase/resazurin addition and measured after 20 mins by fluorescence based assay
L-lactate dehydrogenase B chain (Homo sapiens), sequence (P07195 2-334 limits assumed): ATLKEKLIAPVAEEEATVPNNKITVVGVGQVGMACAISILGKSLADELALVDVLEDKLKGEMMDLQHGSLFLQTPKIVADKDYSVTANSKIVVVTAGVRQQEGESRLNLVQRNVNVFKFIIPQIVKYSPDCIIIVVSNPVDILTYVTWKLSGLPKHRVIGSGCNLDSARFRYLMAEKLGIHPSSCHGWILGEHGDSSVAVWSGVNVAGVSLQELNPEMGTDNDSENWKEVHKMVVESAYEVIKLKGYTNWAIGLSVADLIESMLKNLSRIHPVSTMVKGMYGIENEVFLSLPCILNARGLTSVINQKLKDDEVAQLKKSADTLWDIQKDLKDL

[16] = biological target: T1, L-lactate dehydrogenase A chain; assay: Binding affinity to human His-tagged LDHA by SPR analysis
Method in brief: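 SPR on a Mass-1 instrument gave K_D and k_off. Residence time τ was calculated as 1/k_off (s⁻¹).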

SMILES	pIC50 [1]	Vdss [2] [L/kg]	beta t1/2 [3] [h]	F [4] [%]	pIC50 [5]	pIC50 [6]	pIC50 [7]	Cmax [9] [ng/mL]	AUClast [11] [ng·h/mL]	AUClast [12] [ng·h/mL]	beta t1/2 [13] [h]	inhibition (Sus scrofa)	Cmax [14] [ng/mL]	inhibition [15]	inhibition (Mus musculus [8])	pIC50 (A673)	inhibition (Mus musculus [10])	pIC50 (MIA PaCa-2)	pKd [16]
NS(=O)(=O)c1ccc(Cc2c(-c3ccc(F)c(/C=C/C4CCCC4)c3)nn(-c3nc(C(=O)O)cs3)c2CC2CC2)cc1F	6.97	13.3	3.1	83	7.13	6.43	6.83	1200	9220	2810	5.5	inactive	6440	Active	Active	6.31	Active	6.34	
Cc1ccc(C#Cc2cc(-c3nn(-c4nc(C(=O)O)cs4)c(CC4CC4)c3Cc3ccc(S(N)(=O)=O)c(F)c3)ccc2F)o1	7.10	10.3	10.7	106	7.33	6.26	6.26	1260	13520	2320	5.1	inactive	4770	Active					
Cc1ccc(C#Cc2cccc(-c3nn(-c4nc(C(=O)O)cs4)c(CCC4CC4)c3Cc3ccc(S(N)(=O)=O)c(F)c3)c2)s1	6.82	1.47	3.7	42	6.93	6.76	6.76	6850	20030	9600	5.8	inactive	58200	Active		6.73			
NS(=O)(=O)c1ccc(Cc2c(-c3cccc(-c4ccccc4)c3)nn(-c3nc(C(=O)O)cs3)c2CC2CC2)cc1											0.85								
NS(=O)(=O)c1ccc(Cc2c(-c3ccc(F)c(C#CC4CCCC4)c3)nn(-c3nc(C(=O)O)cs3)c2CC2CC2)cc1F	6.95				7.66	6.29	6.48					inactive		Active		7.00		6.50	10.71
Cc1cnc(C#Cc2cc(-c3nn(-c4nc(C(=O)O)cs4)c(CC4CC4)c3Cc3ccc(S(N)(=O)=O)c(F)c3)ccc2F)s1	6.77	17.9	3.54	39	7.28	5.88	5.80	2030	2650	1360	4.9	inactive	3320	Active	Active	6.10	Active	6.04	
Cc1ccc(C#Cc2cc(-c3nn(-c4nc(C(=O)O)cs4)c(CCC4CC4)c3Cc3ccc(S(N)(=O)=O)c(F)c3)ccc2F)s1	6.70	2.5	3.2	37	6.69	6.41	6.71	4730	12240	6650	6.5	inactive	35300	Active	Active	6.66	Active	6.65	
NS(=O)(=O)c1ccc(Cc2c(-c3cccc(C#Cc4ccc(C(F)F)s4)c3)nn(-c3nc(C(=O)O)cs3)c2CC2CC2)cc1F	6.87				6.81	6.46	6.54					inactive		Active		6.28		6.28	
NS(=O)(=O)c1ccc(Cc2c(-c3cccc(C#Cc4ccc(C(F)(F)F)s4)c3)nn(-c3nc(C(=O)O)cs3)c2CC2CC2)cc1F	6.95				6.36	6.31	6.47					inactive		Active		6.08		6.10	
Cc1ccc(/C=C/c2cccc(-c3nn(-c4nc(C(=O)O)cs4)c(CC4CC4)c3Cc3ccc(S(N)(=O)=O)c(F)c3)c2)s1	6.80				7.28	6.45	6.48					inactive		Active		6.34		6.33	

Further lines, with some results ahead:

pIC50 [1]	Vdss [2] [L/kg]	beta t1/2 [3] [h]	F [4] [%]	pIC50 [5]	pIC50 [6]	pIC50 [7]	Cmax [9] [ng/mL]	AUClast [11] [ng·h/mL]	AUClast [12] [ng·h/mL]	beta t1/2 [13] [h]	inhibition (Sus scrofa)	Cmax [14] [ng/mL]	inhibition [15]	SMILES	inhibition (Mus musculus [8])	pIC50 (A673)	inhibition (Mus musculus [10])	pIC50 (MIA PaCa-2)	pKd [16]
	13.9	3.2	38	7.48	6.03	6.06	1820	3440	1820	5.75	inactive	5500	Active	Cc1ncc(C#Cc2cc(-c3nn(-c4nc(C(=O)O)cs4)c(CC4CC4)c3Cc3ccc(S(N)(=O)=O)c(F)c3)ccc2F)s1		6.24		6.31	
6.90				7.96	6.39	6.49					inactive		Active	C/C=C/c1cc(-c2nn(-c3nc(C(=O)O)cs3)c(CC3CC3)c2Cc2ccc(S(N)(=O)=O)c(F)c2)ccc1F	Active	6.21	Active	6.28	
6.77	12.5	3.7	89	7.44	6.35	6.36	2280	10170	2280	5	inactive	4570	Active	Cc1ccc(C#Cc2cccc(-c3nn(-c4nc(C(=O)O)cs4)c(CC4CC4)c3Cc3ccc(S(N)(=O)=O)c(F)c3)c2)o1		6.55		6.53	
6.97				7.62	6.38	6.44					inactive		Active	CCCC#Cc1cc(-c2nn(-c3nc(C(=O)O)cs3)c(CC3CC3)c2Cc2ccc(S(N)(=O)=O)c(F)c2)ccc1F	Active	6.08	Active	6.13	
7.08				7.48	6.44	6.38					inactive		Active	Cc1cnc(C#Cc2cccc(-c3nn(-c4nc(C(=O)O)cs4)c(CCC4CC4)c3Cc3ccc(S(N)(=O)=O)c(F)c3)c2)s1		6.74		6.76	
